Measured values: ChEMBL document CHEMBL1121418, “Synthesis of syn and anti isomers of 6-[[(hydroxyimino)phenyl]methyl]-1-[(1-methylethyl)sulfonyl]-1H-benzimidazol-2-amine. Inhibitors of rhinovirus multiplication” (1980)
Converted amounts (≈) assume the structure as drawn.

What was measured:
HeLa [1] = assay: Tested in plaque-reduction assay with rhinovirus type 20 at indicated concentration. and the number of plaque formed was reported at conc. 0.35 ug/mL; type: functional, Homo sapiens
Procedure, shortened: (§1)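 Virus was adsorbed onto confluent monolayers for 1 h at room temperature. Monolayers were overlaid with a 1:1 mix of 1% agarose and 2× MEM (Earle's salts, 2.5% FBS) containing compound, diluted from a 10000 μg/mL Me2SO stock. Flasks were incubated at 32 °C until control plaques reached 2–10 mm. Cells were then fixed in 10% formalin–2% sodium acetate and stained with crystal violet, and plaques were counted. Counts from duplicate flasks were averaged.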

HeLa [2] = assay: Tested in plaque-reduction assay with rhinovirus type 20 at indicated concentration. and the number of plaque formed was reported at conc. 0.75 ug/mL; type: functional, Homo sapiens; procedure, shortened: as §1
HeLa [3] = assay: Tested in plaque-reduction assay with rhinovirus type 20 at indicated concentration. and the number of plaque formed was reported at conc. 0.00 ug/mL; type: functional, Homo sapiens; procedure, shortened: as §1
HeLa [4] = assay: Tested in plaque-reduction assay with rhinovirus type 20 at indicated concentration. and the number of plaque formed was reported at conc. 0.02 ug/mL; type: functional, Homo sapiens; procedure, shortened: as §1
HeLa [5] = assay: Tested in plaque-reduction assay with rhinovirus type 20 at indicated concentration. and the number of plaque formed was reported at conc. 0.04 ug/mL; type: functional, Homo sapiens; procedure, shortened: as §1
HeLa [6] = assay: Tested in plaque-reduction assay with rhinovirus type 20 at indicated concentration. and the number of plaque formed was reported at conc. 0.08 ug/mL; type: functional, Homo sapiens; procedure, shortened: as §1
HeLa [7] = assay: Tested in plaque-reduction assay with rhinovirus type 20 at indicated concentration. and the number of plaque formed was reported at conc. 0.17 ug/mL; type: functional, Homo sapiens; procedure, shortened: as §1
HeLa [8] = assay: Percent reduction of plaque formation by rhinovirus type 20 in HeLa cells at conc. 0.00 ug/mL.; type: functional, Homo sapiens; procedure, shortened: as §1
HeLa [9] = assay: Percent reduction of plaque formation by rhinovirus type 20 in HeLa cells at conc. 0.02 ug/mL.; type: functional, Homo sapiens; procedure, shortened: as §1
HeLa [10] = assay: Percent reduction of plaque formation by rhinovirus type 20 in HeLa cells at conc. 0.04 ug/mL.; type: functional, Homo sapiens; procedure, shortened: as §1
HeLa [11] = assay: Percent reduction of plaque formation by rhinovirus type 20 in HeLa cells at conc. 0.08 ug/mL.; type: functional, Homo sapiens; procedure, shortened: as §1
HeLa [12] = assay: Percent reduction of plaque formation by rhinovirus type 20 in HeLa cells at conc. 0.17 ug/mL.; type: functional, Homo sapiens; procedure, shortened: as §1
HeLa [13] = assay: Percent reduction of plaque formation by rhinovirus type 20 in HeLa cells at conc. 0.35 ug/mL.; type: functional, Homo sapiens; procedure, shortened: as §1
HeLa [14] = assay: Percent reduction of plaque formation by rhinovirus type 20 in HeLa cells at conc. 0.75 ug/mL.; type: functional, Homo sapiens; procedure, shortened: as §1
HeLa [15] = assay: Dose required to prevent rhinovirus type 14 plaque formation in HeLa cells by 50%ug/mL of agar overlay; type: functional, Homo sapiens
Procedure, shortened: (§2)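 Confluent monolayers were infected with diluted virus and allowed to adsorb for 1 h at room temperature. They were then overlaid with 1% agarose mixed 1:1 with 2× MEM (Earle's salts, 2.5% FBS), containing compound diluted from a 10000 μg/mL Me2SO stock. Incubation was at 32 °C until control plaques reached 2–10 mm. Cells were fixed with formalin–sodium acetate and stained with crystal violet, and plaques were counted. Duplicate flasks were averaged, and ID50 was estimated by plotting results between 10% and 90% inhibition.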

HeLa [16] = assay: Dose required to prevent rhinovirus type 15 plaque formation in HeLa cells by 50%ug/mL of agar overlay; type: functional; settings: Homo sapiens, read-out: ID50 (the source's name); procedure, shortened: as §2
HeLa [17] = assay: Dose required to prevent rhinovirus type 16 plaque formation in HeLa cells by 50%ug/mL of agar overlay; type: functional; settings: Homo sapiens, read-out: ID50 (the source's name); procedure, shortened: as §2
HeLa [18] = assay: Dose required to prevent rhinovirus type 20 plaque formation in HeLa cells by 50%ug/mL of agar overlay; type: functional; settings: Homo sapiens, read-out: ID50 (the source's name); procedure, shortened: as §2
HeLa [19] = assay: Dose required to prevent rhinovirus type 3 plaque formation in HeLa cells by 50%ug/mL of agar overlay; type: functional; settings: Homo sapiens, read-out: ID50 (the source's name)
Procedure, shortened: (§3)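 Confluent monolayers in flasks received 0.3 mL of diluted virus and adsorbed 1 h at room temperature. They were then overlaid with 1% agarose plus 2× MEM (Earle's salts, 2.5% FBS, penicillin, streptomycin) containing compound diluted from a 10000 μg/mL Me₂SO stock. Flasks were held at 32 °C until control plaques reached 2–10 mm, then fixed with formalin-acetate and stained with crystal violet. Plaques were counted in duplicate flasks and averaged, and ID₅₀ was estimated by plotting the 10–90% inhibition points.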

HeLa [20] = assay: Dose required to prevent rhinovirus type 32 plaque formation in HeLa cells by 50%ug/mL of agar overlay; type: functional; settings: Homo sapiens, read-out: ID50 (the source's name); procedure, shortened: as §2
HeLa [21] = assay: Dose required to prevent rhinovirus type 33 plaque formation in HeLa cells by 50%ug/mL of agar overlay; type: functional; settings: Homo sapiens, read-out: ID50 (the source's name); procedure, shortened: as §2
HeLa [22] = assay: Dose required to prevent rhinovirus type 37 plaque formation in HeLa cells by 50%ug/mL of agar overlay; type: functional; settings: Homo sapiens, read-out: ID50 (the source's name); procedure, shortened: as §3
HeLa [23] = assay: Dose required to prevent rhinovirus type 48 plaque formation in HeLa cells by 50%ug/mL of agar overlay; type: functional; settings: Homo sapiens, read-out: ID50 (the source's name); procedure, shortened: as §2
HeLa [24] = assay: Dose required to prevent rhinovirus type 50 plaque formation in HeLa cells by 50%ug/mL of agar overlay; type: functional; settings: Homo sapiens, read-out: ID50 (the source's name); procedure, shortened: as §3
HeLa [25] = assay: Dose required to prevent rhinovirus type 61 plaque formation in HeLa cells by 50%ug/mL of agar overlay; type: functional; settings: Homo sapiens, read-out: ID50 (the source's name); procedure, shortened: as §2
HeLa [26] = assay: Dose required to prevent rhinovirus type 65 plaque formation in HeLa cells by 50%ug/mL of agar overlay; type: functional; settings: Homo sapiens, read-out: ID50 (the source's name); procedure, shortened: as §2
HeLa [27] = assay: Dose required to prevent rhinovirus type 69 plaque formation in HeLa cells by 50%ug/mL of agar overlay; type: functional; settings: Homo sapiens, read-out: ID50 (the source's name); procedure, shortened: as §2
HeLa [28] = assay: Dose required to prevent rhinovirus type 72 plaque formation in HeLa cells by 50%ug/mL of agar overlay; type: functional; settings: Homo sapiens, read-out: ID50 (the source's name); procedure, shortened: as §2
HeLa [29] = assay: Tested in plaque-reduction assay with rhinovirus type 20 at indicated concentration. and the number of plaque formed was reported at conc. 1.5 ug/mL; type: functional, Homo sapiens; procedure, shortened: as §1
HeLa [30] = assay: Tested in plaque-reduction assay with rhinovirus type 20 at indicated concentration. and the number of plaque formed was reported at conc. 3.0 ug/mL; type: functional, Homo sapiens; procedure, shortened: as §1
HeLa [31] = assay: Percent reduction of plaque formation by rhinovirus type 20 in HeLa cells at conc. 1.5 ug/mL.; type: functional, Homo sapiens; procedure, shortened: as §1
HeLa [32] = assay: Percent reduction of plaque formation by rhinovirus type 20 in HeLa cells at conc. 3.0 ug/mL.; type: functional, Homo sapiens; procedure, shortened: as §1
HeLa [33] = assay: Dose required to prevent rhinovirus type 70 plaque formation in HeLa cells by 50%ug/mL of agar overlay; type: functional; settings: Homo sapiens, read-out: ID50 (the source's name); procedure, shortened: as §3

Structure (SMILES) | No. of plaques (HeLa [1]) | No. of plaques (HeLa [2]) | No. of plaques (HeLa [3]) | No. of plaques (HeLa [6]) | No. of plaques (HeLa [7]) | Reduction (HeLa [8]) | Reduction (HeLa [11]) | Reduction (HeLa [12]) | Reduction (HeLa [13]) | Reduction (HeLa [14]) | IC50 (HeLa [16]) | IC50 (HeLa [17]) | IC50 (HeLa [18]) | IC50 (HeLa [19]) | IC50 (HeLa [20]) | IC50 (HeLa [21]) | IC50 (HeLa [22]) | IC50 (HeLa [23]) | IC50 (HeLa [24]) | IC50 (HeLa [25]) | also measured
CC(C)S(=O)(=O)n1c(N)nc2ccc(/C(=N/O)c3ccccc3)cc21 [ENVIROXIME] | 0 | 0 | 153 | 0 | 0 | 0% | 100% | 100% | 100% | 100% | 0.02 µg/mL (≈ 0.0558 µM) | 0.02 µg/mL (≈ 0.0558 µM) | 0.02 µg/mL (≈ 0.0558 µM) | 0.04 µg/mL (≈ 0.112 µM) | 0.01 µg/mL (≈ 0.0279 µM) | 0.01 µg/mL (≈ 0.0279 µM) | 0.04 µg/mL (≈ 0.112 µM) | 0.03 µg/mL (≈ 0.0837 µM) | > 0.01 µg/mL | 0.01 µg/mL (≈ 0.0279 µM) | No. of plaques (HeLa [4]): 68; No. of plaques (HeLa [5]): 18; Reduction (HeLa [9]): 55%; Reduction (HeLa [10]): 87%; ID50 (HeLa [15]): 0.03 pug ml-1; IC50 (HeLa [26]): > 0.01 µg/mL; IC50 (HeLa [27]): 0.01 µg/mL (≈ 0.0279 µM); IC50 (HeLa [28]): 0.03 µg/mL (≈ 0.0837 µM)
CC(C)S(=O)(=O)n1c(N)nc2ccc(/C(=N\O)c3ccccc3)cc21 [ZINVIROXIME] | 49 | 0 | 153 | 127 | 87 | 0% | 16% | 50% | 67% | 100% | 0.14 µg/mL (≈ 0.391 µM) | 0.16 µg/mL (≈ 0.446 µM) | 0.19 µg/mL (≈ 0.53 µM) | 0.37 µg/mL (≈ 1.03 µM) | 0.13 µg/mL (≈ 0.363 µM) | 0.1 µg/mL (≈ 0.279 µM) | 0.25 µg/mL (≈ 0.697 µM) | 0.28 µg/mL (≈ 0.781 µM) | 0.12 µg/mL (≈ 0.335 µM) | 0.07 µg/mL (≈ 0.195 µM) | No. of plaques (HeLa [29]): 0; No. of plaques (HeLa [30]): 0; Reduction (HeLa [31]): 100%; Reduction (HeLa [32]): 100%; IC50 (HeLa [15]; Homo sapiens, HeLa, read-out: ID50 (the source's name)): 0.36 µg/mL (≈ 1 µM); IC50 (HeLa [26]): 0.07 µg/mL (≈ 0.195 µM); IC50 (HeLa [27]): 0.08 µg/mL (≈ 0.223 µM); IC50 (HeLa [33]): 0.06 µg/mL (≈ 0.167 µM); IC50 (HeLa [28]): 0.3 µg/mL (≈ 0.837 µM)
